The results in this text go back to ChEMBL document CHEMBL4321805, “A Conformational Restriction Strategy for the Identification of a Highly Selective Pyrimido-pyrrolo-oxazine mTOR Inhibitor” (J Med Chem, 2019).

One series addresses T1, CYP1A2 (Homo sapiens, UniProt P05177).
T1 sequence (P05177 whole entry): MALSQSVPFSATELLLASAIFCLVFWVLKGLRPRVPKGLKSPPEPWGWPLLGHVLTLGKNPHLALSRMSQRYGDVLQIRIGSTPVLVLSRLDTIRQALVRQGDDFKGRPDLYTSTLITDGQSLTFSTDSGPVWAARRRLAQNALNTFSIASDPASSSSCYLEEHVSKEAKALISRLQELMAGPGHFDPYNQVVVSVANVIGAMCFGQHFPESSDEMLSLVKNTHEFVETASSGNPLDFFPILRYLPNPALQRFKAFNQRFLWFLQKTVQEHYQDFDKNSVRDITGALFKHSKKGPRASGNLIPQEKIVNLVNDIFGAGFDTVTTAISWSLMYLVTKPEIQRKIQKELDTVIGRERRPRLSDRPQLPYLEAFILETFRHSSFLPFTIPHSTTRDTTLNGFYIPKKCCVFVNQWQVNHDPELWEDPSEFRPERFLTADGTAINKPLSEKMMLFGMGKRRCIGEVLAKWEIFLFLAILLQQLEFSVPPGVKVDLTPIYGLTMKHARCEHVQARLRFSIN
The experiment in a line: Substrate activity at recombinant human CYP1A2 expressed in baculovirus infected insect cells assessed as parent compound remaining at 1 uM incubated for 60 mins in absence of NADP+-regenerating system by LC-MS analysis. It is filed as ADME. The note with it: read-out: Stability. In outline: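 Baculovirus/insect-cell Supersomes, each expressing a single human CYP, at 25 pmol/mL. Compound at 1 μM (0.25% DMSO), 37 °C, 60 min. Reactions run with a NADP+-regenerating cofactor mix or, as negative control, without cofactors and glucose-6-phosphate dehydrogenase. Stopped with ACN containing internal standard. Duplicates; % remaining from absolute amounts.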

Series [1] has as its target T2, Phosphatidylinositol 4,5-bisphosphate 3-kinase catalytic subunit delta isoform (Homo sapiens, UniProt O00329).
T2 sequence (O00329 whole entry): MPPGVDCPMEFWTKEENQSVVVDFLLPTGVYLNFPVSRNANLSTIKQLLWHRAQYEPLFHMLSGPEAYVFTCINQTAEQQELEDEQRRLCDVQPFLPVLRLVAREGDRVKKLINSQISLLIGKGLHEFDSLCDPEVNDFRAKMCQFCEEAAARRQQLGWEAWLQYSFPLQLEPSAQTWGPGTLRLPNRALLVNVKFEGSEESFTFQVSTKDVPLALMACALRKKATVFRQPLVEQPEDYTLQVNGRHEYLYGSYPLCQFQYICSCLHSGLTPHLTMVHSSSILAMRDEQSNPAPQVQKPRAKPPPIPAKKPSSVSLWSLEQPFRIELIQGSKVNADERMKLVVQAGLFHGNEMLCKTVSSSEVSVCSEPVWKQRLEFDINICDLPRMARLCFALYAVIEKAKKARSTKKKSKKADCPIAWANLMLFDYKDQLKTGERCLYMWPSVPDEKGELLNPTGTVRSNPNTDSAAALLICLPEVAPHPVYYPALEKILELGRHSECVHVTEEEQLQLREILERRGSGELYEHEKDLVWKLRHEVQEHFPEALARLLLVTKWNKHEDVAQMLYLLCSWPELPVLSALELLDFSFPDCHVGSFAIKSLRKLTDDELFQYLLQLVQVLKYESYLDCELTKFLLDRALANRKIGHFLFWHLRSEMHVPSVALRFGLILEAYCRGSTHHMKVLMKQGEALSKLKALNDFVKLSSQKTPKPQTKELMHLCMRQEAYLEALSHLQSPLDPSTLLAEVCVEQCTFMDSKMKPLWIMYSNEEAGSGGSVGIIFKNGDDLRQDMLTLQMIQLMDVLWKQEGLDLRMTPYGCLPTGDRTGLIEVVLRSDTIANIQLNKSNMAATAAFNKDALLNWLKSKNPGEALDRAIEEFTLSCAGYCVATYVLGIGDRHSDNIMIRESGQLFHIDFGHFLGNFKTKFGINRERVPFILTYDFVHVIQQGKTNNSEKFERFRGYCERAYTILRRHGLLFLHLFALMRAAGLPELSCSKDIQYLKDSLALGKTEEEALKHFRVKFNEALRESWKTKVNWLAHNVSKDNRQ
The experiment in a line: Binding affinity to human wild-type partial length PI3Kdelta (R108 to Q1044 residues) expressed in mammalian expression system by kinome scan assay. An outline of the steps: (§1)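 DNA-tagged kinases competed against immobilized ligand with an 11-point 3-fold serial dilution starting from 30 μM. Kinase bound measured by qPCR of the DNA tags. Kd from standard dose–response curves with the Hill equation (Hill slope −1); mean of duplicate experiments.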

The target in series [2] is Phosphatidylinositol 4,5-bisphosphate 3-kinase catalytic subunit beta isoform (Homo sapiens, UniProt P42338). The series is described as follows: Binding affinity to human wild-type partial length PI3Kbeta (P118 to S1070 residues) expressed in mammalian expression system by kinome scan assay. In outline: as §1
Series [3] deals with PI3-kinase p110-alpha/p85-alpha (Homo sapiens, UniProt P42336). The series is described as follows: Inhibition of alexa fluor 647-labeled kinase tracer 314 binding to recombinant human full-length N-terminal His6-tagged p110alpha/p85alpha expressed in baculovirus expression system by TR-FRET assay.
Series [4] deals with Phosphatidylinositol 3-kinase catalytic subunit type 3 (Homo sapiens, UniProt Q8NEB9). The experiment in a line: Binding affinity to human wild-type partial length VPS34 (S282 to H879 residues) expressed in mammalian expression system by kinome scan assay. An outline of the steps:
as §1

Series [5] has as its target Phosphatidylinositol 4,5-bisphosphate 3-kinase catalytic subunit gamma isoform (Homo sapiens, UniProt P48736). The experiment in a line: Binding affinity to human wild-type partial length PI3Kgamma (S144 to A1102 residues) expressed in mammalian expression system by kinome scan assay. In outline:
as §1

The next series has as its target mTORC2 (Homo sapiens, UniProt P42345). The experiment in a line: Inhibition of mTORC2 in human A2058 cells assessed as reduction in PKB phosphorylation at S473 residues incubated for 1 hr by Western blot analysis. It is filed as cell-based. In outline: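 In-cell Western assay. A2058 cells (2 × 10^4/well) grown 24 h at 37 °C, 5% CO2, then exposed 1 h to inhibitor or DMSO. Cells fixed in 4% PFA, blocked, and stained for the phospho-protein with α-tubulin as internal standard; infrared fluorescence read-out. Signals normalized to tubulin and to DMSO controls to derive IC50.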
(A western blot detects proteins with antibodies after separation by electrophoresis.)

Chain of PI3-kinase p110-alpha/p85-alpha (P27986 whole entry, the tested form may be a part): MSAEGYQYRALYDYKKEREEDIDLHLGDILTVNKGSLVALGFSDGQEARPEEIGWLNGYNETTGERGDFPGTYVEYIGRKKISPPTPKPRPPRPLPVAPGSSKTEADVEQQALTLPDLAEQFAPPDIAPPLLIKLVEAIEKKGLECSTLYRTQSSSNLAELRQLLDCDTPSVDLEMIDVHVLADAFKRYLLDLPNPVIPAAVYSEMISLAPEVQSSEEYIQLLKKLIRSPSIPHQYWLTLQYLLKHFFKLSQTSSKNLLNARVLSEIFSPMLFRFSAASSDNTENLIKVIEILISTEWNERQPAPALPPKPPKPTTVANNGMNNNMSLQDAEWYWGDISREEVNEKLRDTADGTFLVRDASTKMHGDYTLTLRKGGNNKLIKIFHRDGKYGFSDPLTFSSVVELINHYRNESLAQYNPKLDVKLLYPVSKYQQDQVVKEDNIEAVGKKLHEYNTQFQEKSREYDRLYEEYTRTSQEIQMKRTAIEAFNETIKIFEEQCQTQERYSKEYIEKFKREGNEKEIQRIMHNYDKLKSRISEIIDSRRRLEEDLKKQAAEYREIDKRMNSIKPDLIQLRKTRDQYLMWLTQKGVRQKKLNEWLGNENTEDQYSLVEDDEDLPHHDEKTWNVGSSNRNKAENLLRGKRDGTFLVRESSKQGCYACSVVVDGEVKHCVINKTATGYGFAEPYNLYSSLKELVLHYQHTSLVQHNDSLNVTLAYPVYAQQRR
Chain of PI3-kinase p110-alpha/p85-alpha (P42336 whole entry, the tested form may be a part): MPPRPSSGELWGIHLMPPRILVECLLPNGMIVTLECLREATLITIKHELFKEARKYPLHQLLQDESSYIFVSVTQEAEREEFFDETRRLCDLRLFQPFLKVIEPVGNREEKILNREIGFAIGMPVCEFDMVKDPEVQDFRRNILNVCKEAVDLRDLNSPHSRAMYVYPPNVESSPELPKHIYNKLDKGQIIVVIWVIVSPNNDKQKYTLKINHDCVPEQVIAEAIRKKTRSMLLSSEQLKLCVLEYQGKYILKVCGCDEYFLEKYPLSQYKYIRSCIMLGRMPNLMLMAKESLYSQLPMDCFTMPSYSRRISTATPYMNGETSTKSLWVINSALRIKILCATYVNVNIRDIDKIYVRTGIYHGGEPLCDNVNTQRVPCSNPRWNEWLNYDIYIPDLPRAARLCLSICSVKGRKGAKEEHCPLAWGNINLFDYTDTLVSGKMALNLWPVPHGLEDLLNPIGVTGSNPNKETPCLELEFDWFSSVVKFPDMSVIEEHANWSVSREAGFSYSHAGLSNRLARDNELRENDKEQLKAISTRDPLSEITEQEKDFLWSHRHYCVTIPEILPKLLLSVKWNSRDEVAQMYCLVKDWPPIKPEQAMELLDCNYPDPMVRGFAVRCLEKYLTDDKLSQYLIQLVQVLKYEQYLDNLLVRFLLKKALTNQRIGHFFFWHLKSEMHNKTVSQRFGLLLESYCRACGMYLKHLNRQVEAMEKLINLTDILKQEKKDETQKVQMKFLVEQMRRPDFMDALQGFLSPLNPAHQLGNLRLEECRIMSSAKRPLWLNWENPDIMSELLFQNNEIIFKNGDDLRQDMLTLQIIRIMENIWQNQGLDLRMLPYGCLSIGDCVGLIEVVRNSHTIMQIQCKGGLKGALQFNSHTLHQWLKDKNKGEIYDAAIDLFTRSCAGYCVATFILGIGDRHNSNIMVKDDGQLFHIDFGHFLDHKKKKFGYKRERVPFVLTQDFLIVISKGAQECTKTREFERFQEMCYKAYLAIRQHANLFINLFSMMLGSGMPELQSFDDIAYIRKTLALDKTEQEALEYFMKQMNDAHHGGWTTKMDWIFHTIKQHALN
Chain of Phosphatidylinositol 4,5-bisphosphate 3-kinase catalytic subunit gamma isoform (P48736 whole entry, the tested form may be a part, canonical isoform): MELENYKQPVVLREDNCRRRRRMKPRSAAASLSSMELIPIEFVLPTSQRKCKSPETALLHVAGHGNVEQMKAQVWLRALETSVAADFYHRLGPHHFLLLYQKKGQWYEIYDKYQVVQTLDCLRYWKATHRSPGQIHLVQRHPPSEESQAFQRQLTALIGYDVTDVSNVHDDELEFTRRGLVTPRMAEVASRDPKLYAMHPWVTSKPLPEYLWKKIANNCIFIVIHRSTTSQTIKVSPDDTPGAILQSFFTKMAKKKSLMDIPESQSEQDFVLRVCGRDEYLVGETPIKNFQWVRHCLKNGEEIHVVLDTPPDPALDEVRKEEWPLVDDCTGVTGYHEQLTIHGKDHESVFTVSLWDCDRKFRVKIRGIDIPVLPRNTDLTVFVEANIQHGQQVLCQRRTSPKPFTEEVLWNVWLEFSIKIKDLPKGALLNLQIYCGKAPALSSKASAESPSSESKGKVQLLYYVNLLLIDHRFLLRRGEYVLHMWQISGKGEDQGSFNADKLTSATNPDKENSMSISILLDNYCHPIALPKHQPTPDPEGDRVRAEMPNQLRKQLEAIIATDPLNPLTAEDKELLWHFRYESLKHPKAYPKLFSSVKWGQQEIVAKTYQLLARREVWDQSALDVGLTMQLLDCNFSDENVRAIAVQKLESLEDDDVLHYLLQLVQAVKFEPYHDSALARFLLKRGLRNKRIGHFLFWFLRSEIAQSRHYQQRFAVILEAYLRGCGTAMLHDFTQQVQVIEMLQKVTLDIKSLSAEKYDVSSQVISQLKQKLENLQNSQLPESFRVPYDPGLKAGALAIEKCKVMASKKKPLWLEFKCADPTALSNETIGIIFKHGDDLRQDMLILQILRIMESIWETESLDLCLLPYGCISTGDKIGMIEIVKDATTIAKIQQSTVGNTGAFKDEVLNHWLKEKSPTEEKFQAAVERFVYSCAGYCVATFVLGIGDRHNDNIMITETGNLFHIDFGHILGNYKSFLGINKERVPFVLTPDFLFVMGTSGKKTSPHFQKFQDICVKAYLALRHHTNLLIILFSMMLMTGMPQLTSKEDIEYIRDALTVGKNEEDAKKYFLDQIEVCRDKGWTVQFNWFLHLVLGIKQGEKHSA
Chain of Phosphatidylinositol 3-kinase catalytic subunit type 3 (Q8NEB9 whole entry, the tested form may be a part): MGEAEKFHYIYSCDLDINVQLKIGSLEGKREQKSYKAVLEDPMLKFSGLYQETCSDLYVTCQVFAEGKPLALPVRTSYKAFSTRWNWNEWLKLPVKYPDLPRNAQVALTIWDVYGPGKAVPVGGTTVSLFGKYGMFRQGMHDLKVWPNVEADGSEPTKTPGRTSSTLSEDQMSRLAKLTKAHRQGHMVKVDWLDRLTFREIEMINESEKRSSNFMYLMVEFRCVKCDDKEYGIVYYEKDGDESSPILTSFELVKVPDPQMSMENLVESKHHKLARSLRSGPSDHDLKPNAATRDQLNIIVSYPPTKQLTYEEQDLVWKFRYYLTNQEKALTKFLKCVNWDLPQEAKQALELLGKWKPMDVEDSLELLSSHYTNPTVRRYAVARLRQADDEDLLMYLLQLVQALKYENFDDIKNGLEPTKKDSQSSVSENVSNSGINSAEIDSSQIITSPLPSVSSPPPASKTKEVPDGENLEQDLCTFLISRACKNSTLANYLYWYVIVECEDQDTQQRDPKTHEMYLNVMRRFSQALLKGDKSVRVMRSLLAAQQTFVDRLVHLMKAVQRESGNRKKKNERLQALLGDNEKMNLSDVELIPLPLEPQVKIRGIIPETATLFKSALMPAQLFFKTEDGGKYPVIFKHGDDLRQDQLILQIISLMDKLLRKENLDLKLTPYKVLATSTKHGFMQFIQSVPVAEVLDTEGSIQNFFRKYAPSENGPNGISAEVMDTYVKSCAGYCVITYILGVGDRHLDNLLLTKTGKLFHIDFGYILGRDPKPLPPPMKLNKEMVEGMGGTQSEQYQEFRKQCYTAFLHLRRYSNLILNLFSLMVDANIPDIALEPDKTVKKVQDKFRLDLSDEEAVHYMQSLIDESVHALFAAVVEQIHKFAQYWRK
Chain of Phosphatidylinositol 4,5-bisphosphate 3-kinase catalytic subunit beta isoform (P42338 whole entry, the tested form may be a part, canonical isoform): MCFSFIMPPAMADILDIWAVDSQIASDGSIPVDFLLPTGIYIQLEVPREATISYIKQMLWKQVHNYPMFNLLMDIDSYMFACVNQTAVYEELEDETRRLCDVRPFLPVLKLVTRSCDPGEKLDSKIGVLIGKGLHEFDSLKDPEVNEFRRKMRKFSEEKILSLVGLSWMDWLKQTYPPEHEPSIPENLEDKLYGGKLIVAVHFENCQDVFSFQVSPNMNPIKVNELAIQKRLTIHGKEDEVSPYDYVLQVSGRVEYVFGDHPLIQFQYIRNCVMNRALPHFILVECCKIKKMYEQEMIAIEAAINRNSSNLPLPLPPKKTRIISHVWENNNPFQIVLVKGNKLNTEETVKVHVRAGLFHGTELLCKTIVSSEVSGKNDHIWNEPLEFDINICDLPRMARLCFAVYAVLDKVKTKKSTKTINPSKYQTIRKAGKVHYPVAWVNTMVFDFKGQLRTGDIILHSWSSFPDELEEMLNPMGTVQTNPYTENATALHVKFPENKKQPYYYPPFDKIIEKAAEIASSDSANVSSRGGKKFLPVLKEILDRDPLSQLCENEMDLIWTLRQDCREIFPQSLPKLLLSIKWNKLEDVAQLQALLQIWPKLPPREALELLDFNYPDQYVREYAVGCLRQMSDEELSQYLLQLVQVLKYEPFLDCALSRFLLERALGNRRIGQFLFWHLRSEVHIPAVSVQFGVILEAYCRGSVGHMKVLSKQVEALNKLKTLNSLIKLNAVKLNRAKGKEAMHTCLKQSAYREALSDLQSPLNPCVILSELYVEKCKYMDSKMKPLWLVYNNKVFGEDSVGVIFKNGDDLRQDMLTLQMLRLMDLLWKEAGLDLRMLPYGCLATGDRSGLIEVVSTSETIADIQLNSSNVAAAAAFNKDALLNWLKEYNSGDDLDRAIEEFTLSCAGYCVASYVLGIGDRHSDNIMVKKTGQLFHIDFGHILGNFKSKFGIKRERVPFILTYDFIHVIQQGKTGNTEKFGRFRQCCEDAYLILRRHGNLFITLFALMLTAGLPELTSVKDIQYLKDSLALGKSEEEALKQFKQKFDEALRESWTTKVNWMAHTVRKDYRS

For the molecule `C[C@@H]1COCCN1c1nc(-c2ccc(N)nc2)nc2c1C[C@@H]1COCCN21`, the remaining at 1 h, 1 µM on CYP1A2 was 94%. Also, the Kd (in general, a measure of binding affinity in units of concentration) worked out at 6200 nM in series [1], 4100 nM in series [2], 2100 nM in series [4] and 8700 nM in series [5]. Also, the Ki (commonly the dissociation constant of the complex between target and ligand, obtained from inhibition or displacement) in series [3] turned out to be 2150 nM. For the same molecule, on mTORC2, the half-inhibitory concentration (IC50) (usually the concentration at which inhibition is half-maximal) came out at 133 nM.

On to `C[C@@H]1COCCN1c1nc(-c2cnc(N)cn2)nc2c1C[C@@H]1COCCN21`, for which, on CYP1A2, the remaining at 1 h, 1 µM came out at 91%. In addition, the Kd worked out at 12000 nM in series [1], 7500 nM in series [2], 3200 nM in series [4] and 11000 nM in series [5]. For the same molecule, the inhibitory constant (Ki) in series [3] worked out at 1690 nM. Besides, the concentration for half-maximal inhibition (IC50) at mTORC2 was 94 nM.

Consider `C[C@@H]1COCCN1c1nc(-c2cnc(N)nc2)nc2c1C[C@@H]1COCCN21`, for which the remaining at 1 h, 1 µM on CYP1A2 is 91%. For the same molecule, the dissociation constant (Kd) in series [1] turned out to be 1900 nM; in series [2], 1400 nM; in series [4] it was 980 nM; in series [5], 1800 nM. Also, the Ki in series [3] was 536 nM. Moreover, the IC50 at mTORC2 was 77 nM.
